Data as given in ChEMBL document CHEMBL1155224, “Discovery of new inhibitors of resistant Streptococcus pneumoniae penicillin binding protein (PBP) 2x by structure-based virtual screening” (J Med Chem, 2009).
Residue numbers refer to the chain shown, from its start. Converted amounts (≈) assume the structure as drawn. The source made the active and inactive calls. The rule behind the calls is not given here.

What was measured:
[1] = target: T1, Penicillin-binding protein 2X (Streptococcus pneumoniae R6) (UniProt P59676); assay: (§1) Inhibition of penicillin-sensitive Streptococcus pneumoniae R6 PBP2X preincubated for 1 hr before addition of substrate (R)-[2-(benzoylamino)propionylsulfanyl]acetic acid
T1 sequence (whole entry): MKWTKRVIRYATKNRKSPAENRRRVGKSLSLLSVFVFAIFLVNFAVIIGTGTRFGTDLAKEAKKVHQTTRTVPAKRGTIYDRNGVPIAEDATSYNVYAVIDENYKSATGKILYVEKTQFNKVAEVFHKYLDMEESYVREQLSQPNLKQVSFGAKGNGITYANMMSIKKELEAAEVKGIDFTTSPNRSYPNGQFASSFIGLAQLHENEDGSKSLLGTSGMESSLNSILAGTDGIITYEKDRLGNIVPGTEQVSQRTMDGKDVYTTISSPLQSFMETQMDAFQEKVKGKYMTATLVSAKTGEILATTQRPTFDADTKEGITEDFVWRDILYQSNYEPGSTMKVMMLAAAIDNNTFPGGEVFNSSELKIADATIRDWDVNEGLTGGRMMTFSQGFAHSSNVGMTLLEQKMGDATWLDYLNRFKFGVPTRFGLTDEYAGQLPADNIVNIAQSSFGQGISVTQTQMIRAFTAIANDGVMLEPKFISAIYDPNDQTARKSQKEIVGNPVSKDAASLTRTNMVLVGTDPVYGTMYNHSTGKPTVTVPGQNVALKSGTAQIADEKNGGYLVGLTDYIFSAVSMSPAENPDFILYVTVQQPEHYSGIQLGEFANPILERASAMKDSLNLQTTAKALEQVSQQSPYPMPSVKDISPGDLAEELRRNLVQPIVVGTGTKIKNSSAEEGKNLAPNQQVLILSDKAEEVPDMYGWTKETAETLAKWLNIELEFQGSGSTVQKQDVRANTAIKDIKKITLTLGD
Procedure, shortened: (§2)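 Compounds taken from 100 mM DMF stocks (1% DMF final) and preincubated with 0.09 μM R6-PBP2x in 10 mM sodium phosphate pH 7.0 with 0.01 mg/mL BSA, 60 min, 25 °C. Spontaneous hydrolysis without enzyme measured. Triplicates. IC50 fitted from residual activity versus decreasing inhibitor concentration, with 0.01% Triton X-100.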

[2] = target: T2, Penicillin-binding protein 2x (Streptococcus pneumoniae serotype 4 (strain ATCC BAA-334 / TIGR4)) (UniProt P14677); assay: (§3) Inhibition of penicillin-resistant Streptococcus pneumoniae 5204 PBP2X preincubated for 4 hrs before addition of substrate (R)-[2-(benzoylamino)propionylsulfanyl]acetic acid
T2 sequence (whole entry): T1 sequence (whole entry) with M385T
Procedure, shortened: (§4)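 0.6 μM 5204-PBP2x preincubated 4 h at 25 °C with inhibitor in 10 mM sodium phosphate pH 7.0, 70 mM D-alanine, 0.01 mg/mL BSA, 1% DMF, 0.01% Triton X-100. Assays were run in triplicate, and IC50 was fitted from residual activity versus decreasing inhibitor concentrations.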

[3] = test system: Streptococcus pneumoniae; assay: Antibacterial activity against penicillin-resistant Streptococcus pneumoniae SP328; assay type: functional
[4] = test system: Streptococcus pneumoniae; assay: Antibacterial activity against penicillin-resistant Streptococcus pneumoniae 5259; assay type: functional
[5] = Inhibition of Streptococcus pneumoniae PBP1B after 60 mins by SDS-PAGE
Procedure, shortened: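 Test compounds incubated with 0.7 μM PBP1b in 10 mM sodium phosphate pH 7.0 for 60 min at 30 °C. Remaining active enzyme counter-labeled with 10 μM fluorescein-labeled ampicillin for 20 min. Reaction stopped, proteins separated by SDS-PAGE and read by fluorescence imaging with background subtracted.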

[6] = target: T3, Penicillin-binding protein 2X (Streptococcus pneumoniae R6, UniProt P59676); assay: as §1; procedure, shortened: as §2
T3 sequence (P59676 whole entry): T1 sequence (whole entry)

[7] = target: Penicillin-binding protein 2x (Streptococcus pneumoniae serotype 4 (strain ATCC BAA-334 / TIGR4), UniProt P14677); assay: as §3; procedure, shortened: as §4
Penicillin-binding protein 2x, sequence (P14677 whole entry, looked up): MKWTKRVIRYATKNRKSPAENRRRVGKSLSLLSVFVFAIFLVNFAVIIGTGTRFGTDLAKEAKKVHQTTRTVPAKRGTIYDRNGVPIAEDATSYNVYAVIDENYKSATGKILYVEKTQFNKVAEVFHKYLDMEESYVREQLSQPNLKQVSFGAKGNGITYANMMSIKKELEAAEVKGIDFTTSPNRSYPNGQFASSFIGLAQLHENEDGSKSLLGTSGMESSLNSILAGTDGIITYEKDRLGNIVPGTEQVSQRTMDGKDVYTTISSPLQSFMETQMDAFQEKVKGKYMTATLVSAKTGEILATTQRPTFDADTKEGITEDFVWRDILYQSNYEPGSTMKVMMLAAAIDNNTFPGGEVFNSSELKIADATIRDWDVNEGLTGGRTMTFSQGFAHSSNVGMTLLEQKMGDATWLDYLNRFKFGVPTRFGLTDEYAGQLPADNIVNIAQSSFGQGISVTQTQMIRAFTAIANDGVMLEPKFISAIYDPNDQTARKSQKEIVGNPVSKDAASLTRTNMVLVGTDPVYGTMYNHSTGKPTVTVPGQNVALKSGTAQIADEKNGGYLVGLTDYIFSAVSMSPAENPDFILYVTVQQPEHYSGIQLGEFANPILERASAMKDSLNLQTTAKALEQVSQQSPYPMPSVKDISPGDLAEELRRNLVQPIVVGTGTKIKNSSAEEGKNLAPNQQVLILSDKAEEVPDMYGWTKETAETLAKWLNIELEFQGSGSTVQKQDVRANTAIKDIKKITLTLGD

[8] = target: T2, Penicillin-binding protein 2x (Streptococcus pneumoniae serotype 4 (strain ATCC BAA-334 / TIGR4)); assay: Inhibition of penicillin-resistant Streptococcus pneumoniae 5204 PBP2X assessed as residual activity at 100 uM preincubated for 1 hr before addition of substrate (R)-[2-(benzoylamino)propionylsulfanyl]acetic acid
[9] = target: T2, Penicillin-binding protein 2x (Streptococcus pneumoniae serotype 4 (strain ATCC BAA-334 / TIGR4)); assay: Inhibition of penicillin-resistant Streptococcus pneumoniae 5204 PBP2X; procedure, shortened: as §4
[10] = target: T2, Penicillin-binding protein 2x (Streptococcus pneumoniae serotype 4 (strain ATCC BAA-334 / TIGR4)); assay: Inhibition of penicillin-resistant Streptococcus pneumoniae 5204 PBP2X assessed as residual activity at 200 uM preincubated for 1 hr before addition of substrate (R)-[2-(benzoylamino)propionylsulfanyl]acetic acid

| Structure (SMILES) | Activity [1] | Activity [2] | also measured |
| --- | --- | --- | --- |
| CC1(C)S[C@@H]2[C@H](NC(=O)Cc3ccccc3)C(=O)N2[C@H]1C(=O)O [PENICILLIN G] | Active | Active | MIC [3]: 4 µg/mL (≈ 12 µM); MIC [4]: 0.19 µg/mL (≈ 0.568 µM) |
| Cc1cc(Cl)ccc1NC(=O)Nc1c(Oc2ccc(Cl)cc2)ccc(Cl)c1S(=O)(=O)O |  |  | IC50 ([5]; read-out: IC50): 259 µM; IC50 [6]: 336 µM; IC50 [7]: 71 µM; Activity [8]: 50%; Activity [9]: Active |
| CO/N=C(\C(=O)N[C@@H]1C(=O)N2C(C(=O)O)=C(CSc3nc(=O)c(O)nn3C)CS[C@H]12)c1csc(N)n1 | Active | Active |  |
| CCO/N=C(\C(=O)N[C@@H]1C(=O)N2C(C(=O)[O-])=C(C[n+]3cccc4c3ncn4CCCNC)CS[C@H]12)c1nsc(N)n1 | Active | Active |  |
| Cc1ccc(Nc2nnc(CSc3ccc(Cl)cc3)s2)c(S(=O)(=O)O)c1 |  |  | IC50 [5]: Not Active; IC50 [6]: > 1000 µM; IC50 [7]: 219 µM; Activity [10]: 54%; Activity [9]: Active |
| O=C(COc1ccccc1)N[C@H]1CON([C@@]2(C(=O)O)CCC(=O)O2)C1=O | Active | Active |  |
| O=C(Nc1cccc(C(F)(F)F)c1)Nc1c(Oc2ccc(Cl)c(Cl)c2)ccc(Cl)c1S(=O)(=O)O |  |  | IC50 ([5]; read-out: IC50): 88 µM; IC50 [6]: 255 µM; IC50 [7]: 72 µM; Activity [8]: 50%; Activity [9]: Active |
| CO[C@H]1CCC[C@H]2C1=C(C(=O)O)N1C(=O)[C@H]([C@@H](C)O)[C@@H]21 | Active | Active |  |
| CCn1c2ccccc2c2cc(/C=C3\S/C(=N\c4ccccc4)N(C(C(=O)O)C(C)C)C3=O)ccc21 (centres undefined) | inactive | inactive |  |
| N[C@@H](C(=O)N[C@@H]1C(=O)N2C(C(=O)O)=C(Cl)CS[C@H]12)c1ccccc1 | Active | Active |  |
| C[C@@H](O)[C@H]1C(=O)N2C(C(=O)O)=C(S[C@@H]3CN[C@H](C(=O)N(C)C)C3)[C@H](C)[C@H]12 | Active | Active |  |
| C[C@@H](O)[C@H]1C(=O)N2C(C(=O)[O-])=C(SC3Cn4cnc[n+]4C3)[C@H](C)[C@H]12 (some centres undefined) | Active | Active |  |
| C[C@@H](O)[C@H]1C(=O)N2C(C(=O)O)=C([C@H]3CCCO3)S[C@H]12 | Active | Active |  |
| CCn1c2ccccc2c2cc(/C=C3\S/C(=N\c4ccccc4)N(C(C(=O)O)c4ccccc4)C3=O)ccc21 (centres undefined) | inactive | inactive |  |
| CC=CC1=C(C(=O)O)N2C(=O)[C@@H](NC(=O)[C@H](N)c3ccc(O)cc3)[C@H]2SC1 | Active | Active |  |
| O=C(Cc1cccs1)N[C@@H]1C(=O)N2C(C(=O)O)=C(/C=C/c3ccc([N+](=O)[O-])cc3[N+](=O)[O-])CS[C@H]12 | Active | Active |  |
| COCC1=C(C(=O)O)N2C(=O)[C@@H](NC(=O)/C(=N\OC)c3csc(N)n3)[C@H]2SC1 | Active | Active |  |
| CC(=O)OCC1=C(C(=O)O)N2C(=O)[C@@H](NC(=O)Cc3cccs3)[C@H]2SC1 | Active | Active |  |
| CO/N=C(\C(=O)N[C@@H]1C(=O)N2C(C(=O)O)=C(COC(C)=O)CS[C@H]12)c1csc(N)n1 | Active | Active |  |
